Experimental findings from ChEMBL document CHEMBL3745614, “Potent and selective N-(4-sulfamoylphenyl)thiourea-based GPR55 agonists” (Eur J Med Chem, 2016) are described below.

In experiment [1] the target is T1, G-protein coupled receptor 55 (Homo sapiens, UniProt Q9Y2T6). The experiment is described as follows: Agonist activity at human GPR55 expressed in CHOK1 cells at 10 uM by pathHunter beta-arrestin assay relative to LPI. The format is cell-based. To be noted: CHO-K1. A digest of the protocol:
(§1)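 PathHunter eXpress GPR55 CHO-K1 β-arrestin kit run per the kit protocol, compounds screened at 10 μM. Luminescence read and expressed as percentage of the signal from bovine liver LPI at 1 μM. Mean with range of two experiments, each done in duplicate.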

Experiment [2] concerns the target T1, G-protein coupled receptor 55. The experiment is described as follows: Agonist activity at human GPR55 expressed in HEK293 cells assessed as calcium signalling by fura 2-based digital epifluorescence microscopy. The format is functional, cell-based. In outline:
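HEK293 cells stably expressing GPR55, grown on poly-L-lysine coated glass coverslips and serum-starved overnight. Compounds applied by bath perfusion in HEPES-buffered saline at 30-32 °C. Single-cell fura 2 ratiometric imaging (350/380 nm) every 5 s. Peak responses pooled from 24 cells (12 random cells from each of two experiments) per concentration; EC50 with 95% CI from concentration-response curves. ARA-LPI used as reference agonist.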

Experiment [3] has as its target Cannabinoid receptor 1 (Homo sapiens) (UniProt P21554). The experiment is described as follows: Agonist activity at CBR1 (unknown origin) assessed as [35S]GTPgammaS binding at 10 uM by […] assay relative to control. The format is functional. A general note: GTPγS is a poorly hydrolysed GTP analogue; its binding reports G protein activation.
The target in experiment [4] is Cannabinoid receptor 2 (Homo sapiens) (UniProt P34972). The experiment is described as follows: Antagonist activity at human CBR2 assessed as [35S]GTPgammaS binding at 10 uM by […] assay relative to control. The format is functional. Further details: scale not given: the % may be the effect or the level left.
Experiment [5] has the same target. Put plainly: Agonist activity at CBR2 (unknown origin) assessed as [35S]GTPgammaS binding at 10 uM by […] assay relative to control. The format is functional.
The target in experiment [6] is T2, Fatty-acid amide hydrolase 1 (Homo sapiens) (UniProt O00519).
T2 sequence (whole entry): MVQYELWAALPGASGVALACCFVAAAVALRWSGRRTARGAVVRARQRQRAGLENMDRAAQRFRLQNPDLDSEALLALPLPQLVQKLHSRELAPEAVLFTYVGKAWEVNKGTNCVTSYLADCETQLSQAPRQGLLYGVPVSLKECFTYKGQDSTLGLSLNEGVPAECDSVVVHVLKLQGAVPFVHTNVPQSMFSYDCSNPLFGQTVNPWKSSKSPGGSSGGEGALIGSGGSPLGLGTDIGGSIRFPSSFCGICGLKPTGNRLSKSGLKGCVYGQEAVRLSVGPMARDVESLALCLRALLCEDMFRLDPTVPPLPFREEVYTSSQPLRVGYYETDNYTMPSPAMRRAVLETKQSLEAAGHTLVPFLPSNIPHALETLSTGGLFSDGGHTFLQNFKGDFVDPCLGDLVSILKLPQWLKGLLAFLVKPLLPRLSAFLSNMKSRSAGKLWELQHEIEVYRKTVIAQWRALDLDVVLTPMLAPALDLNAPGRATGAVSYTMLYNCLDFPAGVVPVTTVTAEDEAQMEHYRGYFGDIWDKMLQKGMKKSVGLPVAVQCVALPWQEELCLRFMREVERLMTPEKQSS
Put plainly: Inhibition of human FAAH expressed in African green monkey COS-7 cell membranes using [3H]-AEA as substrate assessed as residual activity at 10 uM preincubated for 10 mins followed by substrate addition measured after 10 mins by liquid scintillation counting analysis relative to control. A digest of the protocol:
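Membranes of COS-7 cells overexpressing hFAAH, 1 μg protein per incubation. Substrate 20 μM AEA including 10 nM [3H]AEA (60 Ci/mmol). Compounds tested at 10 μM.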

Experiment [7] concerns the target T3, Monoglyceride lipase (Homo sapiens) (UniProt Q99685).
T3 sequence (whole entry): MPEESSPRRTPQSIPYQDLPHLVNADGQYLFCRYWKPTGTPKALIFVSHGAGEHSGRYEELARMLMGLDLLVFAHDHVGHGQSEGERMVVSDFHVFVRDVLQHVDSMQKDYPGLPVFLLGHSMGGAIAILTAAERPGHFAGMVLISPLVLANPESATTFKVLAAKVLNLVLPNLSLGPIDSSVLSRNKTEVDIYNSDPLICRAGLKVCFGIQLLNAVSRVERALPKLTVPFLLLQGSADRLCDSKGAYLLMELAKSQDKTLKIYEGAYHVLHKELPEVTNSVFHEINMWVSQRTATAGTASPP
Put plainly: Inhibition of human MGL expressed in […] cells using 2AG as substrate assessed as residual activity at 10 uM preincubated for 10 mins followed by substrate addition measured after 10 mins by HPLC analysis. The format is cell-based. A digest of the protocol: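 Lysates of HEK cells overexpressing hMGL, 2.5 μg protein per incubation, substrate at 50 μM. Compounds tested at 10 μM.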

The target of experiment [8] is T4, Lysophosphatidylserine lipase ABHD12 (Homo sapiens) (UniProt Q8N2K0).
T4 sequence (whole entry): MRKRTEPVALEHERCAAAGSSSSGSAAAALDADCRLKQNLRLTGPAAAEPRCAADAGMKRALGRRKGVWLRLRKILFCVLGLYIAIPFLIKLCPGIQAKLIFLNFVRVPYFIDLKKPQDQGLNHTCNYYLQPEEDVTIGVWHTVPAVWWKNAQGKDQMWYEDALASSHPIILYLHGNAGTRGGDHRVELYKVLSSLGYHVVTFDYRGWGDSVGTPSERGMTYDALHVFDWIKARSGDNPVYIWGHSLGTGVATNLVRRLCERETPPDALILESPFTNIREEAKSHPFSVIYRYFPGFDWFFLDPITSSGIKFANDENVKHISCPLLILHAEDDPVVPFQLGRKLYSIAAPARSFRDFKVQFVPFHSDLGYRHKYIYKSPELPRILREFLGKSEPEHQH
Put plainly: Inhibition of human ABHD12 expressed in […] cells using 2-AG as substrate assessed as glycerol liberation at 10 uM preincubated for 30 mins followed by 2-AG addition measured for 90 mins by fluorescent glycerol assay relative to control. Further details: scale not given: the % may be the effect or the level left. The format is cell-based. In outline:
(§2)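 Lysates of HEK293 cells transiently overexpressing hABHD6 or hABHD12, 0.3 μg protein/well. Pretreated 30 min with DMSO or compound, then 2-AG added (12.5 μM final). Glycerol release coupled enzymatically to H2O2-dependent resorufin formation; fluorescence (ex 530/em 590 nm) followed kinetically for 90 min.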

The target in experiment [9] is T5, Monoacylglycerol lipase ABHD6 (Homo sapiens) (UniProt Q9BV23).
T5 sequence (whole entry): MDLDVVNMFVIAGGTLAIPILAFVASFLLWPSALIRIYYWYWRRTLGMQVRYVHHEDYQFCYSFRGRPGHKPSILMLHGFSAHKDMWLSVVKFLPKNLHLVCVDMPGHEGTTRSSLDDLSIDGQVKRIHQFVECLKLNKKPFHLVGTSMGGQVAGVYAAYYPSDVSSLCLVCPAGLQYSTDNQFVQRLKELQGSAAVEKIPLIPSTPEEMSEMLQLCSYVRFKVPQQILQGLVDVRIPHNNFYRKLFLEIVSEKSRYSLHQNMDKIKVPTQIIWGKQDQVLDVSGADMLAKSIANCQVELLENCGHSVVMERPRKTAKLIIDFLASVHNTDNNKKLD
The experiment is described as follows: Inhibition of human ABHD6 expressed in […] cells using 2-AG as substrate assessed as glycerol liberation at 10 uM preincubated for 30 mins followed by 2-AG addition measured for 90 mins by fluorescent glycerol assay relative to control. The arrangement: scale not given: the % may be the effect or the level left. The format is cell-based. A digest of the protocol: as §2

Experiment [10] has as its target T1, G-protein coupled receptor 55. The experiment is described as follows: Agonist activity at human GPR55 expressed in CHOK1 cells at 10 uM by pathHunter beta-arrestin assay relative to control. To be noted: CHO-K1. The format is cell-based. A digest of the protocol:
as §1

Experiment [11] concerns the target Cannabinoid receptor 1 (Homo sapiens) (UniProt P21554). The experiment is described as follows: Antagonist activity at human CBR1 assessed as [35S]GTPgammaS binding at 10 uM by radiometric assay relative to control. The arrangement: scale not given: the % may be the effect or the level left.
In experiment [12] the target is T4, Lysophosphatidylserine lipase ABHD12 (Homo sapiens). Put plainly: Inhibition of human ABHD12 expressed in […] cells using 2-AG as substrate assessed as glycerol liberation at 1 uM preincubated for 30 mins followed by 2-AG addition measured for 90 mins by fluorescent glycerol assay relative to control. The format is cell-based. The arrangement: scale not given: the % may be the effect or the level left. A digest of the protocol:
as §2

Experiment [13] deals with T5, Monoacylglycerol lipase ABHD6 (Homo sapiens). Put plainly: Inhibition of human ABHD6 expressed in […] cells using 2-AG as substrate assessed as glycerol liberation at 1 uM preincubated for 30 mins followed by 2-AG addition measured for 90 mins by fluorescent glycerol assay relative to control. The format is cell-based. The arrangement: scale not given: the % may be the effect or the level left. In outline:
as §2

Chain of Cannabinoid receptor 2 (Homo sapiens) (P34972 whole entry): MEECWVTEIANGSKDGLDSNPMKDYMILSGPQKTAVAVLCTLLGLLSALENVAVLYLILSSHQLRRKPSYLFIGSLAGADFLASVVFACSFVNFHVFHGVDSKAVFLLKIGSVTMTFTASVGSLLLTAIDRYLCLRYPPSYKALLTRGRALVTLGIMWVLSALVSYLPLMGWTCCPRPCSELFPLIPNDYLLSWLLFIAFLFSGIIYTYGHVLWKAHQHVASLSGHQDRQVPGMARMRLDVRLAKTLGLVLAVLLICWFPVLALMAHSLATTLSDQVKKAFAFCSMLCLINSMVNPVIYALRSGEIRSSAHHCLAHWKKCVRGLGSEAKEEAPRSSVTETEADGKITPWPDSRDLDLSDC
Chain of Cannabinoid receptor 1 (Homo sapiens) (P21554 whole entry): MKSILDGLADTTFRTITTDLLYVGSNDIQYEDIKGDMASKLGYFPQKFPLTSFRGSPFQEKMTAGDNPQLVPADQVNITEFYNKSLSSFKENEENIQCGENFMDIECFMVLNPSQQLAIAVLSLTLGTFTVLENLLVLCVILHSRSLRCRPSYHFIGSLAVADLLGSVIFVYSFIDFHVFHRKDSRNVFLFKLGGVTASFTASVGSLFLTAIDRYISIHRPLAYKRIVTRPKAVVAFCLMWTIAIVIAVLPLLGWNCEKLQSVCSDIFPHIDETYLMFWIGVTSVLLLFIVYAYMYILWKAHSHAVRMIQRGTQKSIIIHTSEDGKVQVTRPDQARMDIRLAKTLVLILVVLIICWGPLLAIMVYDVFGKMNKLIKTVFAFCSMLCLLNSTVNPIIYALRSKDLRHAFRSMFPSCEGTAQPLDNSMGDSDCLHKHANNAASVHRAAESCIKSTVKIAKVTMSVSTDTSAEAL
T1 sequence (Q9Y2T6 whole entry): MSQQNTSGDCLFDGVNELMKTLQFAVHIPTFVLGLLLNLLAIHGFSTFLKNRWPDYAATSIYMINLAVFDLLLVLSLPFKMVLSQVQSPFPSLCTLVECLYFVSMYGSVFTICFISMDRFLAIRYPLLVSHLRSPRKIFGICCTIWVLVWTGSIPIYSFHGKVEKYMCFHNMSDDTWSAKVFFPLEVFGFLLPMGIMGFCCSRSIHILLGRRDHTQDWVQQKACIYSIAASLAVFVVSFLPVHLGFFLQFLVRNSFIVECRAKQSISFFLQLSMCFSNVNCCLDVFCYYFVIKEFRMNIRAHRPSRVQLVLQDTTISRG

Take `O=C(NC(=S)Nc1ccc(S(=O)(=O)Nc2ccccc2)cc1)c1ccc(-c2ccccc2)cc1`: the Activity in [1] was determined as 178%; in experiment [3], 100%; in experiment [4] it was 96%; in experiment [5], 90%; in experiment [6] it was 103%; in experiment [7] it was 104%. The Activity came to 78% in [8], 78% in experiment [9], 263% in [10] and 95% in [11]. Moreover, the half-maximal effective concentration (EC50) (in general, the midpoint of the concentration-response curve) in experiment [2] stood at 6.2 nM.

On to `C=CCN(CC=C)S(=O)(=O)c1ccc(NC(=S)NC(=O)c2ccc([N+](=O)[O-])cc2)cc1`, for which the Activity in [1] turned out to be 93%; in experiment [3] it was 99%; in experiment [4], 105%; in [5], 107%; in experiment [6] it was 97%; in [7], 104%. Besides, the Activity stood at 62% in experiment [8]; 102% in experiment [12]; 53% in experiment [9]; 102% in experiment [13]; 138% in [10]; 91% in experiment [11].

Consider `Cc1ccc(C(=O)NC(=S)Nc2ccc(S(=O)(=O)NC(C)(C)C)cc2)cc1`, for which the Activity in [1] stood at 69%; in [3] it was 105%; in experiment [4] it was 96%; in experiment [5], 100%; in experiment [6], 103%; in experiment [7] it was 96%. Also, the Activity in experiment [8] stood at 65%; in [12], 100%; in [9], 53%; in [13] it was 96%; in experiment [10] it was 102%; in experiment [11] it was 103%.

As for `O=C(NC(=S)Nc1ccc(S(=O)(=O)NCc2ccco2)cc1)c1ccc(-c2ccccc2)cc1`, the Activity in experiment [1] amounted to 168%; in experiment [3], 100%; in experiment [4], 99%; in experiment [5], 97%; in [6], 91%; in [7], 93%. Further, the Activity was 101% in experiment [12], 91% in experiment [13], 246% in experiment [10] and 91% in experiment [11]. The EC50 in experiment [2] came to 2 nM.

Turning to `CN1CCN(S(=O)(=O)c2ccc(NC(=S)NC(=O)c3ccc(-c4ccccc4)cc3)cc2)CC1`, the Activity in [1] was determined as 148%; in [3], 101%; in experiment [4] it was 95%; in [5] it was 101%; in [6], 101%; in [7], 97%. For the same molecule, the Activity in experiment [8] turned out to be 81%; in experiment [9], 76%; in experiment [10], 218%; in experiment [11], 91%. Moreover, the 50% effective concentration (EC50) in experiment [2] stood at 218 nM.

As to `CCCNS(=O)(=O)c1ccc(NC(=S)NC(=O)c2ccc(-c3ccccc3)cc2)cc1`, the Activity is 172% in experiment [1]; 128% in experiment [3]; 85% in experiment [4]; 85% in experiment [5]; 96% in [6]; 103% in experiment [7]. Besides, the Activity in [8] stood at 77%; in experiment [9], 67%; in experiment [13] it was 103%; in experiment [10], 252%; in experiment [11] it was 91%. In addition, in experiment [2], the EC50 amounted to 176 nM.

Regarding `CC(C)NS(=O)(=O)c1ccc(NC(=S)NC(=O)c2ccc(-c3ccccc3)cc2)cc1`, the Activity in [3] is 110%; in experiment [4], 86%; in [5] it was 96%; in experiment [6], 87%; in [7], 98%; in [8], 65%. The Activity in [12] was determined as 107%; in [9], 34%; in experiment [13], 95%; in [10], 185%; in [11], 92%.

On to `O=C(NC(=S)Nc1ccc(S(=O)(=O)NCc2ccccc2)cc1)c1ccc(-c2ccccc2)cc1`, for which the Activity in experiment [1] was 197%; in [3], 97%; in experiment [4], 83%; in experiment [5], 93%; in experiment [6], 106%; in [7], 97%. Besides, the Activity in experiment [8] came out at 86%; in experiment [9], 86%; in [10] it was 291%; in experiment [11], 94%. Further, the EC50 in experiment [2] stood at 5.6 nM.

In the case of `CN(C)S(=O)(=O)c1ccc(NC(=S)NC(=O)c2ccc(-c3ccccc3)cc2)cc1`, the Activity in experiment [1] turned out to be 101%; in experiment [3], 105%; in experiment [4] it was 96%; in [5], 90%; in experiment [6], 54%; in experiment [7], 93%. Further, the Activity in experiment [8] was found to be 74%; in experiment [9], 79%; in experiment [10], 148%; in [11], 96%. The concentration giving a half-maximal response (EC50) in experiment [2] stood at 55.7 nM.

As to `CCCCC/C=C\C/C=C\C/C=C\C/C=C\CCCC(=O)OC[C@@H](O)COP(=O)(O)O[C@@H]1[C@@H](O)[C@H](O)[C@@H](O)[C@H](O)[C@@H]1O`, the EC50 in experiment [2] worked out at 20.2 nM.
